Reference: ChEMBL document CHEMBL2202988, “D-amino acid based protein arginine deiminase inhibitors: Synthesis, pharmacokinetics, and in cellulo efficacy” (ACS Med Chem Lett, 2012)
Active and inactive are the calls of the source. The rule behind the calls is not given here.

Assays:
[1] = tested on: Mus musculus; experiment: Drug metabolism in C57Bl/6 mouse at 10 mg/kg, iv measured within 2 hrs by LC-MS/MS analysis; format: ADME, organism-based; set-up: dose 10 mg/kg, route intravenous; conditions: in vivo
Procedure, shortened: (§1)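 Mice dosed by iv (2.5 or 10 mg/kg) or ip (10 mg/kg) injection; serum/plasma drug levels measured over time up to 4 h, plotted as mean levels.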

[2] = tested on: MDA-MB-231; experiment: Cytotoxicity against human MDA-MB-231 cells assessed as decrease in cell viability at 200 to 400 uM after 96 hrs by trypan blue assay; format: functional, cell-based
Procedure, shortened: (§2)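 MDA-MB-231 breast cancer cells (PAD1-overexpressing) exposed to inhibitor at 100, 200 and 400 μM; percent viability and cell number read 96 h after addition.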

[3] = tested on: MDA-MB-231; experiment: Cytotoxicity against human MDA-MB-231 cells assessed as decrease in cell number at 400 uM after 96 hrs by trypan blue assay; format: functional, cell-based; procedure, shortened: as §2
[4] = tested on: Mus musculus; experiment: Toxicity in C57BL/6J mouse assessed as body shaking at 150 mg/kg, po after 1 to 4 hrs; format: organism-based; set-up: dose 150 mg/kg, route oral; conditions: in vivo
Procedure, shortened: (§3)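 Mice dosed per os at graded levels up to 150 mg/kg; observable physiological signs (shaking, anxiety, hunching, heavy breathing, stool changes, diarrhea) recorded after treatment, with monitoring over the following days.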

[5] = tested on: Mus musculus; experiment: Toxicity in C57BL/6J mouse assessed as bloody stools at 150 mg/kg, po; format: organism-based; set-up: dose 150 mg/kg, route oral; conditions: in vivo; procedure, shortened: as §3
[6] = tested on: Mus musculus; experiment: Toxicity in C57BL/6J mouse assessed as occurrence of diarrhea at 150 mg/kg, po after 2 to 3 days; format: organism-based; set-up: dose 150 mg/kg, route oral; conditions: in vivo; procedure, shortened: as §3
[7] = tested on: Mus musculus; experiment: Toxicity in po dosed C57BL/6J mouse; format: organism-based; conditions: in vivo
Procedure, shortened: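 Mice (n = 10 per group) were dosed per os at varying doses up to 150 mg/kg. Percent change in total body weight was tracked to 96 h, along with observable signs of toxicity. MTD was taken as the highest dose causing no weight loss or significant toxicity signs. Weight change was tested for significance (P < 0.05).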

[8] = tested on: Mus musculus; experiment: Toxicity in C57BL/6J mouse assessed as heavy breathing at 150 mg/kg, po after 1 to 4 hrs; format: organism-based; set-up: dose 150 mg/kg, route oral; conditions: in vivo; procedure, shortened: as §3
[9] = tested on: MDA-MB-231; experiment: Antiproliferative activity against human MDA-MB-231 cells assessed as Ki-67 level at 100 to 400 uM; format: functional, cell-based
Procedure, shortened: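 MDA-MB-231 triple-negative breast cancer cells (PAD1-overexpressing) exposed to inhibitor at 100, 200 and 400 μM; Ki-67 level taken as the proliferation read-out; tunicamycin at increasing amounts served as positive control for cell-cycle arrest.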

[10] = tested on: Liver; experiment: Half life in mouse liver microsomes; format: ADME, Microsome
Procedure, shortened: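 Stability assessed by incubation with murine hepatic microsomes; half-life derived from compound remaining over time.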

[11] = tested on: MDA-MB-231; experiment: Induction of apoptosis in human MDA-MB-231 cells assessed as increase in caspase-3 activity; format: functional, cell-based
Procedure, shortened: (§4)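 MDA-MB-231 cells given inhibitor at 100, 200 and 400 μM; caspase 3 activity measured 96 h after administration.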

[12] = tested on: Mus musculus; experiment: Drug metabolism in C57Bl/6 mouse at 10 mg/kg, ip measured within 4 hrs by LC-MS/MS analysis; format: ADME, organism-based; set-up: dose 10 mg/kg, route intraperitoneal; conditions: in vivo; procedure, shortened: as §1
[13] = tested on: Mus musculus; experiment: Toxicity in C57BL/6J mouse assessed as loss in body weight at 100 to 150 mg/kg, po after 96 hrs; format: organism-based; set-up: dose 100-150 mg/kg, route oral; conditions: in vivo
Procedure, shortened: (§5)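 Oral dosing of mice (n = 10) at varying doses up to 150 mg/kg; percent change in body weight followed to 96 h, significance at P <0.05.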

[14] = tested on: Mus musculus; experiment: Toxicity in C57BL/6J mouse assessed as anxiety at 150 mg/kg, po after 1 to 4 hrs; format: organism-based; set-up: dose 150 mg/kg, route oral; conditions: in vivo; procedure, shortened: as §3
[15] = tested on: Mus musculus; experiment: Toxicity in C57BL/6J mouse assessed as hunching at 150 mg/kg, po after 1 to 4 hrs; format: organism-based; set-up: dose 150 mg/kg, route oral; conditions: in vivo; procedure, shortened: as §3
[16] = Drug level in C57Bl/6 mouse serum at 2.5 mg/kg, iv after 2 hrs by LC-MS/MS analysis; format: ADME, organism-based; set-up: dose 2.5 mg/kg, route intravenous; conditions: read-out: Drug uptake; procedure, shortened: as §1
[17] = tested on: Mus musculus; experiment: Toxicity in C57BL/6J mouse assessed as change in body weight at 5 to 150 mg/kg, po after 1 to 96 hrs; format: organism-based; set-up: route oral; conditions: in vivo; procedure, shortened: as §5
[18] = Drug level in C57Bl/6 mouse serum at 2.5 mg/kg, iv after 4 hrs by LC-MS/MS analysis; format: ADME, organism-based; set-up: dose 2.5 mg/kg, route intravenous; conditions: read-out: Drug uptake; procedure, shortened: as §1
[19] = Drug level in C57Bl/6 mouse serum at 10 mg/kg, ip after 4 hrs by LC-MS/MS analysis; format: ADME, organism-based; set-up: dose 10 mg/kg, route intraperitoneal; conditions: read-out: Drug uptake; procedure, shortened: as §1
[20] = tested on: MDA-MB-231; experiment: Antiproliferative activity against human MDA-MB-231 cells assessed as decrease in Ki-67 level; format: functional, cell-based
Procedure, shortened: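 MDA-MB-231 triple-negative breast cancer cells (PAD1-overexpressing) treated at 100, 200 and 400 μM. Ki-67 levels assessed 96 h after administration. Tunicamycin served as the positive control for cell cycle arrest.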

[21] = tested on: MDA-MB-231; experiment: Cytotoxicity against human MDA-MB-231 cells assessed as cell viability at 400 uM after 96 hrs by trypan blue assay; format: functional, cell-based; procedure, shortened: as §2
[22] = tested on: MDA-MB-231; experiment: Induction of apoptosis in human MDA-MB-231 cells assessed as caspase-3 activity at 100 to 400 uM; format: functional, cell-based; procedure, shortened: as §4

Structure (SMILES) | Activity [2] | Activity [3] | MTD [7] [mg/kg] | Activity [9] | t1/2 [10] [min] | Activity [11] | Activity [17] | also measured
N=C(CCl)NCCC[C@H](NC(=O)c1ccccc1)C(N)=O | Active | Active | 75 | inactive | 37 | Dose-dependent effect | – | Drug metabolism [1]: Active; Activity [4]: Toxic; Activity [5]: Toxic; Activity [6]: Toxic; Activity [8]: Toxic; Drug metabolism [12]: Active; Activity [13]: Toxic; Activity [14]: Toxic; Activity [15]: Toxic
N=C(CCl)NCCC[C@@H](NC(=O)c1ccccc1)C(N)=O | Active | Active | > 150 | inactive | 33 | Dose-dependent effect | Non-toxic | concentration at 2 h [16]: 21 nM; concentration at 4 h [18]: 10 nM; concentration at 4 h [19]: 10 nM
CC(=O)N[C@H]1[C@@H](O[C@@H]2O[C@H](CC(O)[C@H]3O[C@@H](n4ccc(=O)[nH]c4=O)[C@H](O)[C@@H]3O)[C@H](O)[C@H](O)[C@H]2NC(=O)/C=C/CC(C)C)O[C@H](CO)[C@@H](N)[C@@H]1O (some centres not stated) | – | – | – | – | – | – | – | Activity [20]: Active
N=C(CF)NCCC[C@@H](NC(=O)c1ccccc1C(=O)O)C(N)=O | – | inactive | > 150 | inactive | – | – | Non-toxic | Activity [21]: inactive; Activity [22]: inactive
